Among the data in ChEMBL document CHEMBL4049456, “Identification of 4-(Aminomethyl)-6-(trifluoromethyl)-2-(phenoxy)pyridine Derivatives as Potent, Selective, and Orally Efficacious Inhibitors of the Copper-Dependent Amine Oxidase, Lysyl Oxidase-Like 2 (LOXL2)” (J Med Chem, 2017) are IC50 and inhibition values, retold here.

For one test, the target named is T1, Lysyl oxidase homolog 2 (Homo sapiens, UniProt Q9Y4K0).
T1 sequence (Q9Y4K0 whole entry): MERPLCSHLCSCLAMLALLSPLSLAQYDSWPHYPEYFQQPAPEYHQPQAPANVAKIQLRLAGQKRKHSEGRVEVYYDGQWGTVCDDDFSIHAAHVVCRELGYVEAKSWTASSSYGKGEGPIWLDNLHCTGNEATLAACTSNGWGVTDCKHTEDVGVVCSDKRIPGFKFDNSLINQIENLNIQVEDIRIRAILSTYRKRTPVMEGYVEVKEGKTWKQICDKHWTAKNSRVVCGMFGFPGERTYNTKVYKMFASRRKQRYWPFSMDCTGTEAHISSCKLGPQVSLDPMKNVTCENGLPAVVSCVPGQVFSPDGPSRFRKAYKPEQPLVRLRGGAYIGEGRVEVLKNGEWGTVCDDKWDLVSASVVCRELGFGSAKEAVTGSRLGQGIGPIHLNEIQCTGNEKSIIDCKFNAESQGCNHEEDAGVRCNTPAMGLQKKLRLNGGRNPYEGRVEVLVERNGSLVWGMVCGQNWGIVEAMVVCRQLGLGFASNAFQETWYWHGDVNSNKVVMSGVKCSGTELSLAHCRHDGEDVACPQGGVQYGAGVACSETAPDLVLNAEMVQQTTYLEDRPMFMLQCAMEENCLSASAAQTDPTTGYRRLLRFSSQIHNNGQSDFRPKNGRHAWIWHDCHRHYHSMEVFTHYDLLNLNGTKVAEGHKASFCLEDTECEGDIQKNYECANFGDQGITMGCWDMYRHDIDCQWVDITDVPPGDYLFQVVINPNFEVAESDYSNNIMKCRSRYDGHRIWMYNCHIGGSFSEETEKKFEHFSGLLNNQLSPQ
The test is described as follows: Inhibition of human LOXL2 expressed in CHO cells assessed as reduction of H2O2 production from oxidative deamination of DAP preincubated for 2 hrs followed by substrate addition in presence of 0.1% BSA measured every 2 mins for 1 hr by amplex red reagent-based fluorescence assay. It counts as cell-based.

For a further test, the target named is T2, Lysyl oxidase homolog 3 (Homo sapiens, UniProt P58215).
T2 sequence (P58215 whole entry): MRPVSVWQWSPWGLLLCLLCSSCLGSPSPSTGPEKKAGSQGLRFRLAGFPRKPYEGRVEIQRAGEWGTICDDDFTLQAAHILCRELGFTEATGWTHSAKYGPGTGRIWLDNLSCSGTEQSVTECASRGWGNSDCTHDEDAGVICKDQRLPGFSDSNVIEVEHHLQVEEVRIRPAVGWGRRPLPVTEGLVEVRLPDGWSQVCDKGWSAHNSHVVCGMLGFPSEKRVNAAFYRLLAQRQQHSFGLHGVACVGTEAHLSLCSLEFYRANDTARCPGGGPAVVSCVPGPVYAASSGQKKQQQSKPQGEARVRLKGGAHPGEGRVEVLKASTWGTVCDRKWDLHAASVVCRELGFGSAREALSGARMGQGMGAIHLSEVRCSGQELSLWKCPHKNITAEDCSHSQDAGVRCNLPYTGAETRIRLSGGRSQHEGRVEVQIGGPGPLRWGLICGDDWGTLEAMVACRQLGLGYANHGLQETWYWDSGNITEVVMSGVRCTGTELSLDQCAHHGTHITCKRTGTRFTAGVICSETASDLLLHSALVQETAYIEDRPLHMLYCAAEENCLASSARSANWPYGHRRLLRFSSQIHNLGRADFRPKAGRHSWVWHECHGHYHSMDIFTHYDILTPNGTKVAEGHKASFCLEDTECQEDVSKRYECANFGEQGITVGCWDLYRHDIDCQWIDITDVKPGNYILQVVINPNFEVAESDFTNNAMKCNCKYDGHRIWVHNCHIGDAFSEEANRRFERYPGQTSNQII
The test is described as follows: Inhibition of recombinant human LOXL3 assessed as reduction of H2O2 production from oxidative deamination of DAP preincubated for 2 hrs followed by substrate addition measured every 2 mins for 1 hr by amplex red reagent-based fluorescence assay. An outline of the steps:
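Purified recombinant human LOXL3 was preincubated with compound for 2 h, then H2O2 produced from DAP deamination was measured.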

Test [1] has as its target T3, Amine oxidase [copper-containing] 3 (Homo sapiens) (UniProt Q16853).
T3 sequence (whole entry): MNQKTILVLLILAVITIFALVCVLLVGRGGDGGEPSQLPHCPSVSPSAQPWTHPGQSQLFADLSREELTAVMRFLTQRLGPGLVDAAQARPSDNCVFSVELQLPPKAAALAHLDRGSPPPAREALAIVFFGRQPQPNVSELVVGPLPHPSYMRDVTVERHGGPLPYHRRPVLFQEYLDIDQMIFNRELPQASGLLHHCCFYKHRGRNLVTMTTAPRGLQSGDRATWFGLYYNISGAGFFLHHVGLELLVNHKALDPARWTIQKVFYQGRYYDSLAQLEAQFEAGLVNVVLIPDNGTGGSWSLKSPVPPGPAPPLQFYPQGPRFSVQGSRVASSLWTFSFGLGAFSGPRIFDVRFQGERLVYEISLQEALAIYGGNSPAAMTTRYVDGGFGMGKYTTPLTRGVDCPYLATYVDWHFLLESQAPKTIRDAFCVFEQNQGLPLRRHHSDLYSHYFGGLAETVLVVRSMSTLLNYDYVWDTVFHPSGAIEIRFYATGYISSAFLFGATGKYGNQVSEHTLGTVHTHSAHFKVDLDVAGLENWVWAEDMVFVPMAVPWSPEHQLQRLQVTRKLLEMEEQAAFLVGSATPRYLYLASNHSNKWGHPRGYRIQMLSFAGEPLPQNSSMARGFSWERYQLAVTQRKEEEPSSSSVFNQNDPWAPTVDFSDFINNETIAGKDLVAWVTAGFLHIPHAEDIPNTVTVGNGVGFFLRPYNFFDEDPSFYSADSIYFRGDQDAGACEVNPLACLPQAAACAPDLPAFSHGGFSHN
The test is described as follows: Inhibition of SSAO in human plasma assessed as reduction of H2O2 production from oxidative deamination of benzylamine at 10 uM preincubated for 2 hrs followed by substrate addition measured every 2 mins for 1 hr by amplex red reagent-based fluorescence assay relative to control. An outline of the steps: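 Endogenous SSAO in human plasma was the enzyme source and benzylamine the substrate. After a 2 h preincubation with compound, percent inhibition was calculated relative to a vehicle control and to a control containing 1 μM of the known SSAO inhibitor PXS-4681A.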

The IC50 is the concentration needed to halve the response being measured. For orientation: inhibition means the share of the control response that was lost under treatment. In the case of `Cl.NCc1cc(Oc2cccc(C(=O)N3C[C@@H](O)[C@H](F)C3)c2)nc(C(F)(F)F)c1` (racemic), the IC50 is 100 nM at Lysyl oxidase homolog 2 and 1380 nM at Lysyl oxidase homolog 3. In addition, the inhibition in test [1] came to 16%.
